From ChEMBL document CHEMBL1153988 (J Med Chem, 2009)
The source made the active and inactive calls.

Key:
[1] = tested on: Mus musculus; assay: Neurotoxicity in CF1 albino mouse at 30 mg/kg, ip after 0.5 hrs; assay type: toxicity, organism-based; parameters: dose 30 mg/kg, route intraperitoneal; details: in vivo
In short: (§1)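 Male CF no. 1 albino mice (18-25 g) received a single ip dose as a suspension in 0.5% methylcellulose. The read-out was the number of animals showing neurotoxicity (minimal motor impairment) over the number tested.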

[2] = tested on: Rattus norvegicus; assay: Anticonvulsant activity in albino Sprague-Dawley rat assessed as protection against scMet-induced seizures at 50 mg/kg, po after 30 mins; assay type: functional
In short: (§2)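 Male Sprague-Dawley albino rats (100-150 g) were given the compound orally as a suspension in 0.5% methylcellulose. Seizures were induced by subcutaneous pentylenetetrazol, dissolved in 0.9% saline as a 2.82% solution. The read-out was animals protected over animals tested.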

[3] = tested on: Mus musculus; assay: Anticonvulsant activity in CF1 albino mouse assessed as protection against scMet-induced seizures at 300 mg/kg, ip after 4 hrs; assay type: functional, organism-based; parameters: dose 300 mg/kg
In short: (§3)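 Adult male CF no. 1 albino mice (18-25 g) dosed intraperitoneally with compound suspended in 0.5% methylcellulose (0.01 mL/g). Convulsant challenge given subcutaneously as a 0.85% pentylenetetrazol solution in 0.9% saline. Read-out is animals protected over animals tested, with neurotoxicity scored in parallel.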

[4] = tested on: Mus musculus; assay: Anticonvulsant activity in CF1 albino mouse assessed as protection against maximal electroshock-induced seizures at 100 mg/kg, ip after 4 hrs; assay type: functional, organism-based; parameters: dose 100 mg/kg
In short: (§4)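 Adult male CF no. 1 albino mice (18-25 g). Test compound suspended in 0.5% methylcellulose and given intraperitoneally at 0.01 mL/g body weight. Maximal electroshock challenge at the stated time. Read-out is the number of animals protected over the number tested; neurotoxicity is scored in parallel.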

[5] = tested on: Mus musculus; assay: Neurotoxicity in CF1 albino mouse at 300 mg/kg, ip after 4 hrs; assay type: toxicity, organism-based; parameters: dose 300 mg/kg, route intraperitoneal; details: in vivo; in short: as §1
[6] = tested on: Rattus norvegicus; assay: Anticonvulsant activity in albino Sprague-Dawley rat assessed as protection against scMet-induced seizures at 50 mg/kg, po after 15 mins; assay type: functional; in short: as §2
[7] = tested on: Mus musculus; assay: Anticonvulsant activity in CF1 albino mouse assessed as protection against scMet-induced seizures at 30 mg/kg, ip after 4 hrs; assay type: functional, organism-based; parameters: dose 30 mg/kg; in short: as §3
[8] = tested on: Rattus norvegicus; assay: Anticonvulsant activity in albino Sprague-Dawley rat assessed as protection against scMet-induced seizures at 50 mg/kg, po after 2 hrs; assay type: functional; in short: as §2
[9] = tested on: Mus musculus; assay: Anticonvulsant activity in CF1 albino mouse assessed as protection against scMet-induced seizures at 30 mg/kg, ip after 0.5 hrs; assay type: functional, organism-based; parameters: dose 30 mg/kg; in short: as §3
[10] = tested on: Rattus norvegicus; assay: Neurotoxicity in albino Sprague-Dawley rat at 50 mg/kg, po; assay type: toxicity, organism-based; parameters: dose 50 mg/kg, route oral; details: in vivo
In short: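 Neurotoxicity was scored in male Sprague-Dawley albino rats (100-150 g) dosed orally with a suspension in 0.5% methylcellulose. The read-out was the fraction of animals showing neurotoxicity (minimal motor impairment).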

[11] = tested on: Mus musculus; assay: Neurotoxicity in CF1 albino mouse at 30 mg/kg, ip after 4 hrs; assay type: toxicity, organism-based; parameters: dose 30 mg/kg, route intraperitoneal; details: in vivo; in short: as §1
[12] = tested on: Rattus norvegicus; assay: Anticonvulsant activity in albino Sprague-Dawley rat assessed as protection against maximal electroshock-induced seizures at 50 mg/kg, po after 1 hr; assay type: functional
In short: (§5)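 Adult male Sprague-Dawley albino rats (100-150 g) dosed orally with compound suspended in 0.5% methylcellulose (0.04 mL per 10 g). Maximal electroshock challenge at the stated time. Protection is scored in 25% steps as the fraction of animals protected, with neurotoxicity recorded in parallel.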

[13] = tested on: Mus musculus; assay: Neurotoxicity in CF1 albino mouse at 100 mg/kg, ip after 0.5 hrs; assay type: toxicity, organism-based; parameters: dose 100 mg/kg, route intraperitoneal; details: in vivo; in short: as §1
[14] = tested on: Mus musculus; assay: Anticonvulsant activity in CF1 albino mouse assessed as protection against maximal electroshock-induced seizures at 30 mg/kg, ip after 4 hrs; assay type: functional, organism-based; parameters: dose 30 mg/kg; in short: as §4
[15] = tested on: Mus musculus; assay: Anticonvulsant activity in CF1 albino mouse assessed as protection against scMet-induced seizures at 300 mg/kg, ip after 0.5 hrs; assay type: functional, organism-based; parameters: dose 300 mg/kg; in short: as §3
[16] = tested on: Rattus norvegicus; assay: Anticonvulsant activity in albino Sprague-Dawley rat assessed as protection against scMet-induced seizures at 50 mg/kg, po after 1 hr; assay type: functional; in short: as §2
[17] = tested on: Rattus norvegicus; assay: Anticonvulsant activity in albino Sprague-Dawley rat assessed as protection against maximal electroshock-induced seizures at 50 mg/kg, po after 2 hrs; assay type: functional; in short: as §5
[18] = tested on: Rattus norvegicus; assay: Anticonvulsant activity in albino Sprague-Dawley rat assessed as protection against maximal electroshock-induced seizures at 50 mg/kg, po after 15 mins; assay type: functional; in short: as §5
[19] = tested on: Mus musculus; assay: Anticonvulsant activity in CF1 albino mouse assessed as protection against maximal electroshock-induced seizures at 100 mg/kg, ip after 0.5 hrs; assay type: functional, organism-based; parameters: dose 100 mg/kg; in short: as §4
[20] = tested on: Rattus norvegicus; assay: Anticonvulsant activity in albino Sprague-Dawley rat assessed as protection against scMet-induced seizures at 50 mg/kg, po after 4 hrs; assay type: functional; in short: as §2
[21] = tested on: Mus musculus; assay: Anticonvulsant activity in CF1 albino mouse assessed as protection against scMet-induced seizures at 100 mg/kg, ip after 0.5 hrs; assay type: functional, organism-based; parameters: dose 100 mg/kg; in short: as §3
[22] = tested on: Rattus norvegicus; assay: Anticonvulsant activity in albino Sprague-Dawley rat assessed as protection against maximal electroshock-induced seizures at 50 mg/kg, po after 30 mins; assay type: functional; in short: as §5
[23] = tested on: Mus musculus; assay: Anticonvulsant activity in CF1 albino mouse assessed as protection against maximal electroshock-induced seizures at 300 mg/kg, ip after 0.5 hrs; assay type: functional, organism-based; parameters: dose 300 mg/kg; in short: as §4
[24] = tested on: Mus musculus; assay: Neurotoxicity in CF1 albino mouse at 100 mg/kg, ip after 4 hrs; assay type: toxicity, organism-based; parameters: dose 100 mg/kg, route intraperitoneal; details: in vivo; in short: as §1
[25] = tested on: Mus musculus; assay: Anticonvulsant activity in CF1 albino mouse assessed as protection against maximal electroshock-induced seizures at 30 mg/kg, ip after 0.5 hrs; assay type: functional, organism-based; parameters: dose 30 mg/kg; in short: as §4
[26] = tested on: Mus musculus; assay: Anticonvulsant activity in CF1 albino mouse assessed as protection against maximal electroshock-induced seizures at 300 mg/kg, ip after 4 hrs; assay type: functional, organism-based; parameters: dose 300 mg/kg; in short: as §4
[27] = tested on: Rattus norvegicus; assay: Anticonvulsant activity in albino Sprague-Dawley rat assessed as protection against maximal electroshock-induced seizures at 50 mg/kg, po after 4 hrs; assay type: functional, organism-based; parameters: dose 50 mg/kg; in short: as §5
[28] = tested on: Mus musculus; assay: Anticonvulsant activity in CF1 albino mouse assessed as protection against scMet-induced seizures at 100 mg/kg, ip after 4 hrs; assay type: functional, organism-based; parameters: dose 100 mg/kg; in short: as §3
[29] = tested on: Mus musculus; assay: Anticonvulsant activity in CF1 albino mouse assessed as protection against maximal electroshock-induced seizures at 60 mg/kg, ip; assay type: functional, organism-based; parameters: dose 60 mg/kg; in short: as §4
[30] = tested on: Mus musculus; assay: Anticonvulsant activity in ip dosed CF1 albino mouse assessed as protection against scMet-induced seizures; assay type: functional
In short: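 Adult male CF no. 1 albino mice (18-25 g) dosed ip with compound suspended in 0.5% methylcellulose (0.01 mL/g body weight). Seizures were induced by subcutaneous pentylenetetrazol, given as a 0.85% solution in 0.9% saline. ED50 was found by varying the dose to give 3-4 points between 0% and 100% protection, then probit analysis with 95% confidence intervals.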

[31] = tested on: Mus musculus; assay: Anticonvulsant activity in CF1 albino mouse assessed as protection against maximal electroshock-induced seizures at 150 mg/kg, ip after 0.5 hrs; assay type: functional, organism-based; parameters: dose 150 mg/kg; in short: as §4
[32] = tested on: Mus musculus; assay: Anticonvulsant activity in CF1 albino mouse assessed as protection against maximal electroshock-induced seizures at 400 mg/kg, ip; assay type: functional, organism-based; parameters: dose 400 mg/kg; in short: as §4
[33] = organism: Mus musculus; assay: Protective index, ratio of TD50 for CF1 albino mouse to ED50 for scMet-induced CF1 albino seizure mouse model; assay type: functional
In short: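 Ratio of TD50 to ED50 (MES or scMet) in male CF no. 1 mice (18-25 g) given ip doses in 0.5% methylcellulose. TD50 comes from minimal motor impairment: the dose was varied until four points lay between no impairment and all animals impaired. Both TD50 and ED50 were derived by probit analysis with 95% confidence intervals.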

[34] = tested on: Mus musculus; assay: Anticonvulsant activity in ip dosed CF1 albino mouse assessed as protection against 32 mA current-induced seizure by 6Hz psychomotor seizure test; assay type: functional
In short: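 In the 6 Hz psychomotor seizure test, male CF no. 1 albino mice (18-25 g) received the compound ip in 0.5% methylcellulose. Stimulation was at 32 or 44 mA. Doses were varied to give 3-4 points between 0% and 100% protection, and ED50 with 95% confidence interval came from probit analysis.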

CC1(C)C(C)(C)C1(C)C(=O)O
active: Activity [23] Toxic
inactive: Activity [2] | Activity [3] Non-toxic | Activity [4] Non-toxic | Activity [6] | Activity [7] Non-toxic | Activity [8] | Activity [9] Non-toxic | Activity [12] | Activity [14] Non-toxic | Activity [15] Non-toxic | Activity [16] | Activity [17] | Activity [18] | Activity [19] Non-toxic | Activity [21] Non-toxic | Activity [22] | Activity [25] Non-toxic | Activity [26] Non-toxic | Activity [27] | Activity [28] Non-toxic
25%: Activity [20]
Non-toxic: Activity [1] | Activity [5] | Activity [11] | Activity [13] | Activity [24]
Not Active: Activity [10]

CCCC(F)(CCC)C(N)=O
inactive: Activity [29] | Activity [31]
23 mg/kg: ED50 [30]
3.8: PI [33]
active: Activity [32]

CC[C@H](C(N)=O)N1CCCC1=O
19 mg/kg: ED50 [34]
